# How the values were obtained:
# [1] = target: T1, G-protein coupled receptor 55 (Homo sapiens, UniProt Q9Y2T6); test: Agonist activity at HA-epitope-tagged variant of GPR55E with serine enhanced C terminus (unknown origin) expressed in human U2OS cells assessed as increase in GFP-tagged beta arrestin2 recruitment after 75 mins by fluorescence assay; assay type: cell-based
# Target sequence in this assay (Q9Y2T6 whole entry, looked up): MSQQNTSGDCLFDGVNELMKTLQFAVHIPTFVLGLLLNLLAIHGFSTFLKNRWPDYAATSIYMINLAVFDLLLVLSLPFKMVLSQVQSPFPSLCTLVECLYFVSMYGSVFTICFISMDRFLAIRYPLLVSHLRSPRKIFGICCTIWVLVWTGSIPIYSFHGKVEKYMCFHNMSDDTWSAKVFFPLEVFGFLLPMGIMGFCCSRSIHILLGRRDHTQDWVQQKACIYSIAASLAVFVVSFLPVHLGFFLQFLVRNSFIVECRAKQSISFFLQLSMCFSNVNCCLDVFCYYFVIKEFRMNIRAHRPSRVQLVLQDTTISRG
# [2] = target: Cannabinoid receptor 1 (Homo sapiens, UniProt P21554); test: Agonist activity at human brain CB1 receptor expressed in U2OS cells assessed as increase in beta arrestin recruitment after 60 mins by fluorescence assay; assay type: functional, cell-based
# Sequence of Cannabinoid receptor 1 (P21554 whole entry): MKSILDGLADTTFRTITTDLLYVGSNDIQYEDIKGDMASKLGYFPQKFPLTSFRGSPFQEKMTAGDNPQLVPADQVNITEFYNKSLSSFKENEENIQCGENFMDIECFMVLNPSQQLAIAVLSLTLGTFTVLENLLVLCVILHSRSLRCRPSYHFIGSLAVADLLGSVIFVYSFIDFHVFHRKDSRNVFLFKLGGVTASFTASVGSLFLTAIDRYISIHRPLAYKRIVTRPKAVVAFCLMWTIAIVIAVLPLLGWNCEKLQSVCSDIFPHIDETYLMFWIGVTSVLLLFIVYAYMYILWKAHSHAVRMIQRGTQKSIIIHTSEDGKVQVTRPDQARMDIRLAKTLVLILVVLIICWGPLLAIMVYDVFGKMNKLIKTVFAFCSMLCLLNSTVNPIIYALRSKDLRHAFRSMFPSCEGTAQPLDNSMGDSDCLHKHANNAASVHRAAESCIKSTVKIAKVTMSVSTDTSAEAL
# [3] = target: Cannabinoid receptor 2 (Homo sapiens, UniProt P34972); test: Agonist activity at human CB2 receptor expressed in U2OS cells assessed as increase in GFP-tagged beta arrestin recruitment after 75 mins by fluorescence assay; assay type: functional, cell-based
# Sequence of Cannabinoid receptor 2 (P34972 whole entry, the tested form may be a part): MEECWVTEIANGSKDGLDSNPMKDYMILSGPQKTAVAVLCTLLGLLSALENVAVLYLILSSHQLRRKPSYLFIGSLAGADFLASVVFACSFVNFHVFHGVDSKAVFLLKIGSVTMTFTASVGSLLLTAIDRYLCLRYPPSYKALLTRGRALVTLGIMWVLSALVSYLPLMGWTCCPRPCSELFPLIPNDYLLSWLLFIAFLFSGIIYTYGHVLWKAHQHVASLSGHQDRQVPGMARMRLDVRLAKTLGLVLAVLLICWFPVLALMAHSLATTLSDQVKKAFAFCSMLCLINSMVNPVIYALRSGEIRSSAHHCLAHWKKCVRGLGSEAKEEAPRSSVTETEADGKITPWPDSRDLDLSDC
# [4] = target: T1, G-protein coupled receptor 55; test: Agonist activity at beta-galactosidase enzyme fragment-fused GPR55 (unknown origin) expressed in CHOK1 cells assessed as increase in N-terminal deletion beta-galactosidase mutant-tagged beta arrestin recruitment measured for 1 sec by chemiluminescence based pathhunter assay; assay type: functional, cell-based
# Method in brief: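 CHO-K1 cells stably co-expressing the receptor–β-gal fragment fusion and the β-arrestin–deletion-mutant fusion, kept in selection medium, passaged up to 10 times. Ligands tested from 0.5 nM to 30 μM. Chemiluminescent substrate signal read at room temperature for 1 s. Vehicle readings subtracted from ligand readings (RLU), and EC50 obtained from these values. LPI served as positive control. Run in triplicate, repeated at least 3 times.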
# Target sequence in this assay (Q9Y2T6 whole entry, looked up, stated change not applied): as the sequence (Q9Y2T6 whole entry, looked up) above
EC50 [4] [nM],Compound,also measured
300,CN(c1ccccc1)S(=O)(=O)c1ccc(NC(=S)NC(=O)c2ccc3cc(CCO)ccc3c2)cc1,
> 30000,COc1ccccc1/C=C/C(=O)NC(=S)Nc1ccc(S(=O)(=O)NCC(O)CO)cc1 (stereo not given),
600,COc1ccccc1/C=C/C(=O)NC(=S)Nc1ccc(S(=O)(=O)Nc2ccccc2)cc1,
500,COc1ccccc1/C=C/C(=O)NC(=S)Nc1ccc(S(=O)(=O)N(Cc2ccc(O)cc2)c2ccccc2)cc1,
900,O=C(NC(=S)Nc1ccc(S(=O)(=O)N(Cc2ccncc2)c2ccccc2)cc1)c1ccc2cccnc2c1,
2000,COc1ccccc1/C=C/C(=O)NC(=S)Nc1ccc(S(=O)(=O)N(Cc2ccccc2O)c2ccccc2)cc1,
6000,O=C(NC(=S)Nc1ccc(S(=O)(=O)N(Cc2ccc(CO)o2)c2ccccc2)cc1)c1ccc2cc(CCO)ccc2c1,
4000,CN(c1ccccc1)S(=O)(=O)c1ccc(NC(=S)NC(=O)c2ccc3cc(CO)ccc3c2)cc1,
600,O=C(NC(=S)Nc1ccc(S(=O)(=O)N(Cc2ccc(CO)o2)c2ccccc2)cc1)c1ccc2cccnc2c1,
500,COc1ccccc1/C=C/C(=O)NC(=S)Nc1ccc(S(=O)(=O)N(C)c2ccncc2)cc1,
> 30000,CN(c1ccccc1)S(=O)(=O)c1ccc(NC(=S)NC(=O)c2cnc3ccccc3c2)cc1,
2000,COc1ccccc1/C=C/C(=O)NC(=S)Nc1ccc(S(=O)(=O)N(Cc2cccc(O)c2)c2ccccc2)cc1,
200,O=C(NC(=S)Nc1ccc(S(=O)(=O)N(CCO)c2ccccc2)cc1)c1ccc2cccnc2c1,
1000,CN(c1ccccc1)S(=O)(=O)c1ccc(NC(=S)NC(=O)c2ccc3cccnc3c2)cc1,

# The next lines start with the compound.
Compound,EC50 [4] [nM],also measured
Cc1cccc(N2CCN(C(=O)c3cc(S(=O)(=O)N(C)C)ccc3N3CCCC3)CC2)c1C,,EC50 [1]: 260 nM; EC50 [2]: > 30000 nM; EC50 [3]: > 30000 nM
COc1ccccc1/C=C/C(=O)NC(=S)Nc1ccc(S(=O)(=O)N(C)c2ccccc2)cc1,,EC50 [1]: 110 nM; EC50 [2]: > 30000 nM; EC50 [3]: > 30000 nM
COc1ccc2cc(C)c3nnc(SCC(=O)Nc4nc(-c5ccc(F)cc5)cs4)n3c2c1,,EC50 [1]: 160 nM; EC50 [2]: > 30000 nM; EC50 [3]: > 30000 nM
COc1ccccc1/C=C/C(=O)NC(=S)Nc1ccc(S(=O)(=O)Nc2onc(C)c2C)cc1,> 30000,
O=C(NC(=S)Nc1ccc(S(=O)(=O)N(Cc2ccc(O)cc2)c2ccccc2)cc1)c1ccc2cccnc2c1,500,
O=C(NC(=S)Nc1ccc(S(=O)(=O)N(CCO)c2ccccc2)cc1)c1ccc2cc(CCO)ccc2c1,20000,
COc1ccccc1/C=C/C(=O)NC(=S)Nc1ccc(S(=O)(=O)NCCO)cc1,> 30000,
COc1ccccc1/C=C/C(=O)NC(=S)Nc1ccc(S(=O)(=O)N(CCO)c2ccccc2)cc1,700,
COc1ccccc1/C=C/C(=O)NC(=S)Nc1ccc(S(=O)(=O)N(Cc2ccncc2)c2ccccc2)cc1,300,
COc1ccccc1/C=C/C(=O)NC(=S)Nc1ccc(S(=O)(=O)N(Cc2ccc(CO)o2)c2ccccc2)cc1,100,
